Molecules are shown by their SMILES.

In assay [1] the test system is Nucleic Acid. The experiment in a line: Relative binding affinity for calf thymus DNA in MES 10 at 25 degrees C (Spectrophotometric data). Format: nucleic-acid assay. The settings on record: Bos taurus. A digest of the protocol:
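Spectrophotometric titration of ~1 × 10^-3 M compound stock into calf thymus DNA in MES 10 buffer at 25 °C. Each point averages 100 absorbance readings. Absorbances converted to ν (mol bound per mol base pairs) and free ligand using free and bound extinction coefficients. K and site size n come from a nonlinear least-squares fit of the Scatchard plot to the site exclusion model, in base-pair molarity.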

Assay [2] deals with Nucleic Acid. Description: Thermal melting point of calf thymus DNA complexed with monoimide in MES 00 buffer (Spectrophotometric data). The settings on record: Bos taurus. In kind it is functional.

In assay [1], `CN(C)CCCN1C(=O)c2cccc3cccc(c23)C1=O` returned a K of 0.0089. The Tm in assay [2] stood at 71.9 °C.

Take `CN(C)CCCN1C(=O)c2cccc3cc(N)cc(c23)C1=O`: in assay [1], the K is 0.0112. Moreover, in assay [2], the Tm came out at 70.6 °C.

In assay [1], `CN(C)CCCN1C(=O)c2cccc3c([N+](=O)[O-])ccc(c23)C1=O` came in with a K of 0.0083. Moreover, the Tm in assay [2] is 71.7 °C.

`CN(C)CCCN1C(=O)c2cccc3cc([N+](=O)[O-])cc(c23)C1=O`: in assay [1], the K was 0.0234. For the same molecule, the Tm in assay [2] turned out to be 77.6 °C.

Molecule `CN(C)CCCN1C(=O)c2cccc3c(N)ccc(c23)C1=O` registered a K in assay [1] of 0.0162. For the same molecule, the Tm in assay [2] turned out to be 70.6 °C.
